Assay results of several laboratories.
Compare with care: the assays were run in different laboratories.
Target: Phosphatidylinositol 4-phosphate 5-kinase type-1 alpha (PIP5K1A, Homo sapiens, UniProt Q99755)

SMILES	assay	conditions	remaining binding [%]
O=C(c1ccc(Nc2ncc(Cl)c(-c3cc4ccccc4s3)n2)cc1)N1CCC(N2CCCC2)CC1	binding, competition with immobilised ligand	1 µM	2.2
Cc1cnn2ncc(-c3ccnc(N(C)C)n3)c2c1	binding	1 µM	100
CN(C(=O)c1ccccc1)c1cc(N(C)c2ccc3c(c2)CCc2ccc(C(=O)NCCN4CCOCC4)cc2C3=O)ccc1F	cell-free assay, competition with immobilised ligand	1 µM	100
COc1ncc2cc3ccccc3nc2c1C#N	cell-free assay, competition with immobilised ligand	5 µM	100
Cc1cc(NC(=O)c2cccc(S(F)(F)(F)(F)F)c2)cc(-n2ccn3nc(-c4cccnc4)cc23)c1	cell-free assay, competition with immobilised ligand	1 µM	100
CN(CCCC(F)(F)F)c1nccc(-c2cnn3ncccc23)n1	binding	1 µM	100
O=C(NCCCN1CCOCC1)c1ccc(Nc2nccc(-c3cc4ccccc4s3)n2)cc1	binding, competition with immobilised ligand	1 µM	4.2
Nc1ncc2c(n1)-c1c([nH]c3ccc(C#CC4CC4)cc13)CCCC2	binding, competition with immobilised ligand	1 µM	99
N[C@@H]1CCN(c2nccc(-c3cnn4ncccc34)n2)C1	binding	1 µM	100
COc1cnc(Nc2cccc(S(N)(=O)=O)c2)nc1N1CCN(c2ccccc2)C(=O)C1	binding, competition with immobilised ligand	1 µM	89
C[C@H](c1cccc(C#N)c1)n1cc(Cl)cc(C(N)=O)c1=N	cell-free assay, competition with immobilised ligand	1 µM	100
C=CC(=O)N1CCC(C(=O)NCC(=O)N2CCN(c3nc(-c4cnc(N)nc4C(F)F)nc(N4CCOCC4)n3)CC2)CC1	binding, competition with immobilised ligand	1 µM	100
C[C@@H](c1ccc(-n2cnc3c(N)ncnc32)cc1)N1CCc2nn(C)c(Cc3ccccc3)c2C1=O	binding, competition with immobilised ligand	0.1 µM	87
C[C@H]1CCN(c2nccc(-c3cnn4ncccc34)n2)C1	binding	1 µM	47
COc1ccc2cc(OCC3(C(=O)O)CN(C(=O)c4ccc(F)cc4)C3)ccc2c1	cell-free assay, competition with immobilised ligand	1 µM	100
CC1CCCN1c1nccc(-c2cnn3ncccc23)n1 (stereo not shown)	binding	1 µM	100
CC(=O)c1c(NS(C)(=O)=O)c2cc(-c3ccc(Cl)cc3)c(-c3ccc(Cl)cc3Cl)nc2n(C)c1=O	cell-free assay, competition with immobilised ligand	1 µM	97
O=C(NCCCN1CCOCC1)c1ccc(Nc2ncc(Cl)c(-c3ccc(Cl)s3)n2)cc1	binding, competition with immobilised ligand	1 µM	8.3
O=C(NCC1CCOCC1)c1n[nH]cc1NC(=O)c1c(F)cccc1F	binding, competition with immobilised ligand	1 µM	100
CN(C)c1nccc(-c2cnc3ncccn23)n1	binding	1 µM	72
CN(c1ccnc(CNc2nc(Nc3ccc4c(c3)CC(=O)N4)ncc2C(F)(F)F)n1)S(C)(=O)=O	cell-free assay, competition with immobilised ligand	1 µM	12
COc1cnc(Nc2cccc(S(N)(=O)=O)c2)nc1N1CCN(c2ccccc2)CC1	binding, competition with immobilised ligand	1 µM	93
